# Laboratory results published in ChEMBL document CHEMBL4017489, “Design, Synthesis, and Evaluation of New Selective NM23-H2 Binders as c-MYC Transcription Inhibitors via Disruption of the NM23-H2/G-Quadruplex Interaction” (J Med Chem, 2017).
# Activity calls are given as the source filed them. The rule behind the calls is not given here.
# Columns and labels:
# [1] = Binding affinity to Htg21 telomeric G-quadruplex DNA (unknown origin) at 40 uM after 30 mins by SPR analysis
# [2] = target: T1, Nucleoside diphosphate kinase B (Homo sapiens, UniProt P22392); experiment: Binding affinity to NM23-H2 (unknown origin) assessed as ratio of Kd for protein interaction with biotin-labeled Pu22 c-myc G-quadruplex DNA in presence and absence of compound after 1 hr by ELISA
# T1 sequence (P22392 whole entry): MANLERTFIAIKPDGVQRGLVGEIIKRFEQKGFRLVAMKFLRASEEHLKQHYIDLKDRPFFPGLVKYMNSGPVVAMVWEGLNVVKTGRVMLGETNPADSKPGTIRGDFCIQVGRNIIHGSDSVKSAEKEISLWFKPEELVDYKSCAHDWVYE
# [3] = target: T1, Nucleoside diphosphate kinase B; experiment: Binding affinity to N-terminal NT-647-NHS labeled NM23-H2 (unknown origin) after 30 mins by MST analysis
# Procedure, shortened: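 NM23-H2 N-terminally labeled with RED-NHS dye (20 μM protein, 30 min dark, RT), free dye removed; 200 nM labeled protein with compound from 500 μM, 16 twofold steps, 30 min RT in 50 mM Tris-HCl pH 7.4, 150 mM NaCl, 10 mM MgCl2, 0.05% Tween-20; KD at half-plateau.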
# [4] = target: T1, Nucleoside diphosphate kinase B; experiment: Binding affinity to NM23-H2 (unknown origin) by SPR analysis
# [5] = Binding affinity to biotin-labeled 18-mer duplex DNA hairpin (unknown origin) at 40 uM after 30 mins by SPR analysis
# [6] = target: T1, Nucleoside diphosphate kinase B; experiment: Binding affinity to NM23-H2 (unknown origin) up to 40 uM by SPR analysis
# [7] = Binding affinity to biotin-labeled Pu22 c-myc G-quadruplex DNA (unknown origin) by SPR analysis
SMILES,Activity [1],Ratio [2],Kd [3],Kd [4],Activity [5],Activity [6],Kd [7]
CN(C)CCCNc1cc2nc3n(c(=O)c2cc1F)CC/C3=C\c1ccc(/C=C/c2ccccn2)cc1,inactive,> 3,10.8 µM,8.5 µM,inactive,–,–
CN(C)CCNc1cc2nc3n(c(=O)c2cc1F)CC/C3=C\c1ccc(C=O)cc1,inactive,–,68 µM,–,inactive,inactive,–
O=c1c2cc(F)c(NCCCN3CCOCC3)cc2nc2n1CC/C2=C\c1ccc(N2CCOCC2)cc1,inactive,–,–,–,inactive,inactive,–
CCN(CC)CCCNc1cc2nc3n(c(=O)c2cc1F)CC/C3=C\c1ccc(/C=C/c2ccccn2)cc1,inactive,2.1 to 2.6,20.8 µM,13.8 µM,inactive,–,–
COc1cc(/C=C2\CCn3c2nc2cc(NCCCN4CCOCC4)c(F)cc2c3=O)cc(OC)c1OC,inactive,–,23.6 µM,18.5 µM,inactive,–,–
CCN(CC)CCCNc1cc2nc3n(c(=O)c2cc1F)CC/C3=C\c1cc(OC)c(OC)c(OC)c1,inactive,–,28.2 µM,16.3 µM,inactive,–,–
O=c1c2cc(F)c(NCCCN3CCOCC3)cc2nc2n1CC/C2=C\c1ccc(N2CCCCC2)cc1,inactive,–,–,–,inactive,inactive,–
CCN(CC)CCCNc1cc2nc3n(c(=O)c2cc1F)CC/C3=C\c1ccc(F)cc1,inactive,–,61.6 µM,–,inactive,inactive,–
CCN(CC)CCCNc1cc2nc3n(c(=O)c2cc1F)CC/C3=C\c1ccc(OCc2ccccc2)c(O)c1,inactive,> 3,25.8 µM,16.7 µM,inactive,–,–
CC(C)Oc1ccc(/C=C2\CCn3c2nc2cc(NCCCN(C)C)c(F)cc2c3=O)cc1,inactive,> 3,15.4 µM,9.6 µM,inactive,–,–
O=c1c2cc(F)c(NCCCN3CCOCC3)cc2nc2n1CC/C2=C\c1ccc(OCc2ccccc2)cc1O,inactive,–,16.9 µM,14.3 µM,inactive,–,–
COc1cc(/C=C2\CCn3c2nc2cc(NCCCN(C)C)c(F)cc2c3=O)cc(OC)c1O,inactive,–,16.5 µM,13.3 µM,inactive,–,–
CC(C)c1ccc(/C=C2\CCn3c2nc2cc(NCCCN4CCOCC4)c(F)cc2c3=O)cc1,inactive,–,–,–,inactive,inactive,–
CCN(CC)CCCNc1cc2nc3n(c(=O)c2cc1F)CC/C3=C\c1ccc(OCc2ccccc2)cc1,inactive,> 3,20.6 µM,14.6 µM,inactive,–,–
CCN(CC)CCCNc1cc2nc3n(c(=O)c2cc1F)CC/C3=C\c1ccc(N(CC)CC)cc1O,inactive,2.1 to 2.6,11.7 µM,13.9 µM,inactive,–,–
O=c1c2cc(F)c(NCCCN3CCOCC3)cc2nc2n1CC/C2=C\c1ccc(F)cc1,inactive,–,44.2 µM,–,inactive,inactive,–
CCN(CC)CCCNc1cc2nc3n(c(=O)c2cc1F)CC/C3=C\c1ccc(C(F)(F)F)cc1,inactive,–,59.4 µM,–,inactive,inactive,–
CCN(CC)c1ccc(/C=C2\CCn3c2nc2cc(NCCCN4CCOCC4)c(F)cc2c3=O)cc1,inactive,–,–,–,inactive,inactive,–
CCN(CC)CCCNc1cc2nc3n(c(=O)c2cc1F)CC/C3=C\c1ccc(N2CCOCC2)cc1,inactive,–,55.3 µM,–,inactive,inactive,–
CCN(CC)CCCNC(=O)c1ccc(/C=C2\CCn3c2nc2cc(NCCN4CCCC4)c(F)cc2c3=O)cc1,–,–,–,7.6 µM,–,–,3.8 µM
COc1ccc(/C=C2\CCn3c2nc2cc(NCCCN4CCOCC4)c(F)cc2c3=O)cc1,inactive,–,25.6 µM,28.4 µM,inactive,–,–
CCN(CC)c1ccc(/C=C2\CCn3c2nc2cc(NCCN(C)C)c(F)cc2c3=O)cc1,inactive,–,45.7 µM,–,inactive,inactive,–
O=c1c2cc(F)c(NCCCN3CCOCC3)cc2nc2n1CC/C2=C\c1ccc(C(F)(F)F)cc1,inactive,–,–,–,inactive,inactive,–

SMILES,Activity [1],Ratio [2],Kd [3],Kd [4],Activity [5],Activity [6],Kd [7]
CN(C)CCCNc1cc2nc3n(c(=O)c2cc1F)CC/C3=C\c1ccc(O)c(O)c1,inactive,–,10.7 µM,9.2 µM,inactive,–,–
COc1ccc(/C=C2\CCn3c2nc2cc(NCCCN(C)C)c(F)cc2c3=O)cc1OC,inactive,–,19.2 µM,15.8 µM,inactive,–,–
CCN(CC)CCCNc1cc2nc3n(c(=O)c2cc1F)CC/C3=C\c1ccc(OCc2ccccc2)cc1O,inactive,> 3,3.4 µM,4.6 µM,inactive,–,–
CCN(CC)CCCNc1cc2nc3n(c(=O)c2cc1F)CC/C3=C\c1ccc(OC)c(OC)c1,inactive,–,25.1 µM,17.1 µM,inactive,–,–
CN(C)CCCNc1cc2nc3n(c(=O)c2cc1F)CC/C3=C\c1ccc(OCc2ccccc2)c(O)c1,inactive,> 3,16.1 µM,13.2 µM,inactive,–,–
CCN(CC)CCCNc1cc2nc3n(c(=O)c2cc1F)CC/C3=C\c1ccc(N2CCCCC2)cc1,inactive,–,–,–,inactive,inactive,–
C#CCOc1ccc(/C=C2\CCn3c2nc2cc(NCCCN(C)C)c(F)cc2c3=O)cc1,inactive,–,8.9 µM,25.6 µM,inactive,–,–
COc1cc(/C=C2\CCn3c2nc2cc(NCCCN(C)C)c(F)cc2c3=O)cc(OC)c1OC,inactive,2.1 to 2.6,18.4 µM,16.8 µM,inactive,–,–
CN(C)CCNc1cc2nc3n(c(=O)c2cc1F)CC/C3=C\c1ccc(OCc2ccccc2)cc1O,inactive,> 3,6.4 µM,8.1 µM,inactive,–,–
CCN(CC)CCCNc1cc2nc3n(c(=O)c2cc1F)CC/C3=C\c1ccc(C(C)C)cc1,inactive,–,–,–,inactive,inactive,–
CCCOc1ccc(/C=C2\CCn3c2nc2cc(NCCCN(C)C)c(F)cc2c3=O)cc1,inactive,–,21 µM,20.6 µM,inactive,–,–
CCN(CC)CCCNc1cc2nc3n(c(=O)c2cc1F)CC/C3=C\c1ccc(OC)cc1,inactive,–,23.5 µM,15.4 µM,inactive,–,–
C#CCOc1ccc(/C=C2\CCn3c2nc2cc(NCCN(C)C)c(F)cc2c3=O)cc1,inactive,–,27.5 µM,–,inactive,inactive,–
O=c1c2cc(F)c(N3CCOCC3)cc2nc2n1CC/C2=C\c1ccc(OCc2ccccc2)cc1O,inactive,–,56 µM,–,inactive,inactive,–
CC(=O)Oc1ccc(/C=C2\CCn3c2nc2cc(NCCCN(C)C)c(F)cc2c3=O)cc1,inactive,–,18.9 µM,10.1 µM,inactive,–,35.8 µM
CCN(CC)CCCNc1cc2nc3n(c(=O)c2cc1F)CC/C3=C\c1ccc(N(CC)CC)cc1,inactive,2.1 to 2.6,48.5 µM,–,inactive,inactive,–
O=c1c2cc(F)c(NCCCN3CCCC3)cc2nc2n1CC/C2=C\c1ccc(OCc2ccccc2)cc1O,inactive,> 3,10.8 µM,11.5 µM,inactive,–,–
O=Cc1ccc(/C=C2\CCn3c2nc2cc(NCCCN4CCOCC4)c(F)cc2c3=O)cc1,inactive,–,–,38 µM,inactive,–,–
O=c1c2cc(F)c(NCCN3CCCCC3)cc2nc2n1CC/C2=C\c1ccc(OCc2ccccc2)cc1O,inactive,> 3,7.6 µM,12.2 µM,inactive,–,–
CCN(CC)CCCNc1cc2nc3n(c(=O)c2cc1F)CC/C3=C\c1ccccc1OC,inactive,–,72.8 µM,–,inactive,inactive,–
O=c1c2cc(F)c(NCCCN3CCOCC3)cc2nc2n1CC/C2=C\c1ccc(OCc2ccccc2)cc1,inactive,2.1 to 2.6,22.3 µM,18.4 µM,inactive,–,–
CN(C)CCCNc1cc2nc3n(c(=O)c2cc1F)CC/C3=C\c1ccc(Oc2ccccc2)cc1,inactive,–,16.3 µM,12.4 µM,inactive,–,–
